Experimental data pooled from the literature.
Read-out: cell growth or viability

Compound	cell line	assay	conditions	IC50 [µM]
COc1cccc(NC(=O)Nc2nc3cc(-c4ccc5ncn(CC(=O)N6CCOCC6)c(=O)c5c4)ccc3s2)c1	PC-9	MTT	72 h	> 20
Nc1ccccc1NC(=O)c1ccc(Cn2cnc3c(Nc4ccc(Br)cc4F)ncnc32)cc1	Raji	MTT	72 h	0.12
COc1cc(C2C3=C(Nc4nc(SC)[nH]c(=O)c42)c2ccccc2C3=O)ccc1O (stereo not shown)	SK-OV-3	MTT	72 h	> 1000
COc1cccc2c1C(=O)c1c(O)c3c(c(O)c1C2=O)C[C@@](O)(C(=O)CO)C[C@@H]3O[C@H]1C[C@H](N)[C@H](O)[C@H](C)O1	DOHH-2	–	96 h	10
CCCc1cc2cc(-n3nc(C)c4c3CC(C)(C)CC4=O)cc(N3CCC(O)CC3)c2c(=O)[nH]1	SK-OV-3	MTS	–	2.98
O=C(NO)c1ccc(Cn2cnc3c(Nc4cccc([N+](=O)[O-])c4)ncnc32)cc1	Raji	MTT	72 h	0.3
O=C1CCC(N2C(=O)c3cccc4c(Cc5cnn(C6CCNCC6)c5)ccc2c34)C(=O)N1 (stereo not shown)	NCI-H929	–	–	0.00016
Cc1nc(Nc2ncc(C(=O)Nc3c(C)cccc3Cl)s2)cc(N2CC[C@H](O)C2)n1	Raji	ATP luminescence	72 h	> 10
O=C1CCC(N2C(=O)c3cccc4c(Cc5cnn(C6CCN(C(=O)CS)CC6)c5)ccc2c34)C(=O)N1 (stereo not shown)	NCI-H929	–	–	0.00123
O=C(Nc1ccc(Br)cc1)Nc1nc2cc(-c3ccc4ncn(Cc5ccccc5)c(=O)c4c3)ccc2s1	PC-9	MTT	72 h	> 20
O=C1CCC(N2C(=O)c3cccc4c(Cc5cnn(C6CCN(C(=O)C7(O)CC7)CC6)c5)ccc2c34)C(=O)N1 (stereo not shown)	NCI-H929	–	–	9e-05
CCNC(=O)Nc1nc2cc(-c3ccc4ncn(Cc5ccccc5)c(=O)c4c3)ccc2s1	PC-9	MTT	72 h	> 20
COc1ccc(Nc2ncnc3c2ncn3Cc2ccc(C(=O)Nc3ccccc3N)cc2)cc1	Raji	MTT	72 h	11
CN(C)CCn1cnc2ccc(-c3ccc4sc(NC(=O)Nc5ccc(F)cc5)nc4c3)cc2c1=O	PC-9	MTT	72 h	4.87
CC(C)(O)C(=O)N1CCC(n2cc(Cc3ccc4c5c(cccc35)C(=O)N4C3CCC(=O)NC3=O)cn2)CC1 (stereo not shown)	NCI-H929	–	–	0.00019
CCCC(=O)Nc1nc2cc(-c3ccc4ncn(Cc5ccccc5)c(=O)c4c3)ccc2s1	PC-9	MTT	72 h	> 20
O=C1CC[C@H](N2C(=O)c3cccc4c(Cc5ccc(CN6CCOCC6)cc5)ccc2c34)C(=O)N1	NCI-H929	–	–	6e-05
COc1cccc(NC(=O)Nc2nc3cc(-c4ccc5ncn(CCN6CCOCC6)c(=O)c5c4)ccc3s2)c1	PC-9	MTT	72 h	> 20
Nc1ccccc1NC(=O)c1ccc(Cn2cnc3c(Nc4ccc(Cl)cc4)ncnc32)cc1	Raji	MTT	72 h	0.11
